Laboratory results reported in ChEMBL document CHEMBL1127442, “Triazolinone biphenylsulfonamide derivatives as orally active angiotensin II antagonists with potent AT1 receptor affinity and enhanced AT2 affinity” (J Med Chem, 1994).
Values joined by “and” are separate entries in the source; they are usually repeats but may differ in a detail not shown here. Equal values may be shown once.

Assays:
[1] = target: T1, Type-1 angiotensin II receptor (Oryctolagus cuniculus, UniProt P34976); test: In vitro inhibitory activity against angiotensin II rabbit aorta AT1 receptor using radioligand [125I]-Sar Ile-AII; assay type: tissue-based
T1 sequence (P34976 whole entry): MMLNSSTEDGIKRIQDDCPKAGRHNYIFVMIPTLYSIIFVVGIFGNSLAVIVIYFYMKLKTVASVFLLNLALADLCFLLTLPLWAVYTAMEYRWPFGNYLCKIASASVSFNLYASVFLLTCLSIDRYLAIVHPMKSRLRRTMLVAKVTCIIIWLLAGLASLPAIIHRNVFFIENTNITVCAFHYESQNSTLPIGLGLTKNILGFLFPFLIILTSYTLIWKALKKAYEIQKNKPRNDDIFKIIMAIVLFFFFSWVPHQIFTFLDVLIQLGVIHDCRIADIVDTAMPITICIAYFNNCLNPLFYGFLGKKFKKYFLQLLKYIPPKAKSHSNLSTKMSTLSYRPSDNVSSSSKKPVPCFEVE

[2] = system: Rattus norvegicus; test: Time from onset of action until significant (i.e., >=30%) inhibition of pressor response is no longer observed, at 1 (mg/kg) peroral dose; assay type: functional
How it was run: (§1)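 Conscious catheterized male Sprague-Dawley rats received compound iv or po as the water-soluble potassium salt, or in PEG 400 orally. AII (0.1 μg/kg iv) boluses were repeated at intervals while the compound was active.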

[3] = system: Rattus norvegicus; test: Time from onset of action until significant (i.e., >=30%) inhibition of pressor response is no longer observed, at 1 (mg/kg) intravenous dose; assay type: functional
[4] = target: T2, Type-2 angiotensin II receptor (Rattus norvegicus, UniProt P35351); test: In vitro inhibitory activity against angiotensin II rat midbrain AT2 receptor using radioligand [125I]-Sar Ile-AII
T2 sequence (P35351 whole entry): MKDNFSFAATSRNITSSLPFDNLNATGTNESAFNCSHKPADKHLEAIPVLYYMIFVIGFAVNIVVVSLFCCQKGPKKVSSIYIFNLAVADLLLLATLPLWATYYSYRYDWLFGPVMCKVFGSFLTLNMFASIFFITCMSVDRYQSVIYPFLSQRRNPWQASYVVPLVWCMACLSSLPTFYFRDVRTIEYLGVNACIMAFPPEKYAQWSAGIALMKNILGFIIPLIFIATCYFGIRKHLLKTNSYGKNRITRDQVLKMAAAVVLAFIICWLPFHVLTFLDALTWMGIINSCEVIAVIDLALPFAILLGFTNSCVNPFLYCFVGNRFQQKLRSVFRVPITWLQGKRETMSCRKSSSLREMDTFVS
How it was run: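 Dithiothreitol ([…]) was added to the assay mixture to abolish residual AT1 binding. Tubes were run in duplicate, and IC50 came from nonlinear regression of displacement curves.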

[5] = system: Rattus norvegicus; test: Inhibition of AII pressor response by the compound in conscious, normotensive rats, at 1 (mg/kg) peroral dose; assay type: functional
How it was run: (§2)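 Male Sprague-Dawley rats (300-400 g) were conscious and catheterized for iv dosing and arterial pressure. Compound was given iv or po as the potassium salt in water, with PEG 400 for some oral doses. […] Peak inhibition is the mean of ≥2 rats.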

[6] = system: Rattus norvegicus; test: Inhibition of AII pressor response by the compound in conscious, normotensive rats, at 1 (mg/kg) intravenous dose; assay type: functional; how it was run: as §2
[7] = system: Rattus norvegicus; test: Time from onset of action until significant (i.e., >=30%) inhibition of pressor response is no longer observed, at 0.3 (mg/kg) peroral dose; assay type: functional; how it was run: as §1
[8] = system: Rattus norvegicus; test: Inhibition of AII pressor response by the compound in conscious, normotensive rats, at 0.3 (mg/kg) peroral dose; assay type: functional; how it was run: as §2
[9] = system: Rattus norvegicus; test: Inhibition of AII pressor response by the compound in conscious, normotensive rats, at 0.3 (mg/kg) intravenous dose; assay type: functional; how it was run: as §2

| SMILES | IC50 [1] | IC50 [4] | Duration [2] | Duration [3] | Inhibition [5] | Inhibition [6] | Duration [7] | Inhibition [8] | Inhibition [9] |
| --- | --- | --- | --- | --- | --- | --- | --- | --- | --- |
| CCCCc1nn(-c2ccccc2C(F)(F)F)c(=O)n1Cc1ccc(-c2ccccc2S(=O)(=O)NC(=O)c2ccccc2Cl)cc1 | 0.11 nM | 36 nM | >6 h | >24 h |  |  |  |  |  |
| CCCCc1nn(-c2ccccc2C(F)(F)F)c(=O)n1Cc1ccc(-c2ccccc2S(=O)(=O)NC(=O)c2cccs2)cc1 | 0.94 nM | 540 nM | 4.3 h | >5.5 h | 61% | 76% |  |  |  |
| CCCCc1nn(-c2ccccc2C(F)(F)F)c(=O)n1Cc1ccc(-c2ccccc2S(=O)(=O)NC(=O)C(C)C)cc1 | 0.8 nM | 150 nM | 1.3 h | >6 h | 45% | 100% |  |  |  |
| CCCCc1nn(-c2ccccc2C(F)(F)F)c(=O)n1Cc1ccc(-c2ccccc2S(=O)(=O)NC(=O)c2sccc2Cl)cc1 | 0.27 nM | 30 nM |  | >6 h |  | 90% | >5 h | 64% |  |
| CCCCc1nn(-c2ccccc2C(F)(F)F)c(=O)n1Cc1ccc(-c2ccccc2S(=O)(=O)NC(=O)OCC(C)C)cc1 | 0.42 nM | 170 nM | >5 h | >6 h | 63% | 72% | >5 h and >3.5 h | 61% | 65% |
| CCCCc1nn(-c2ccccc2C(F)(F)F)c(=O)n1Cc1ccc(-c2ccccc2S(=O)(=O)NC(=O)c2occc2C)cc1 | 0.21 nM | 46 nM | >3.5 h | >6 h | 71% | 92% |  |  |  |
| CCCCc1nn(-c2ccccc2C(F)(F)F)c(=O)n1Cc1ccc(-c2ccccc2S(=O)(=O)NC(=O)c2ccc(C#N)cc2)cc1 | 0.76 nM | 400 nM |  |  |  |  |  |  |  |
| CCCCc1nn(-c2ccccc2C(F)(F)F)c(=O)n1Cc1ccc(-c2ccccc2S(=O)(=O)Nc2nc3ccccc3o2)cc1 | 5.2 nM | 700 nM |  |  |  |  |  |  |  |

Continued by falling IC50 [1], values first:

| IC50 [1] | IC50 [4] | SMILES | Duration [2] | Duration [3] | Inhibition [5] | Inhibition [6] | Duration [7] | Inhibition [8] | Inhibition [9] |
| --- | --- | --- | --- | --- | --- | --- | --- | --- | --- |
| 21 nM | 6500 nM | CCCCc1nn(-c2ccccc2C(F)(F)F)c(=O)n1Cc1ccc(-c2ccccc2S(=O)(=O)NC(=O)c2cc(OC)c(OC)c(OC)c2)cc1 |  |  |  |  |  |  |  |
| 18 nM | 410 nM | CCCc1nn(-c2ccccc2C(F)(F)F)c(=O)n1Cc1ccc(-c2ccccc2S(=O)(=O)NC(=O)C2CC2)cc1 |  |  |  |  |  |  |  |
| 1.5 nM | 110 nM | CCCCc1nn(-c2ccccc2C(F)(F)F)c(=O)n1Cc1ccc(-c2ccccc2S(=O)(=O)NC(=O)C2CC2)cc1 |  |  |  |  |  |  |  |
| 1.1 nM | 46 nM | CCCCc1nn(-c2ccccc2C(F)(F)F)c(=O)n1Cc1ccc(-c2ccccc2S(=O)(=O)NC(=O)CC(C)(C)C)cc1 |  |  |  |  | >5.5 h |  | 69% |
| 1 nM | 310 nM | CCCCc1nn(-c2ccccc2C(F)(F)F)c(=O)n1Cc1ccc(-c2ccccc2S(=O)(=O)NC(=O)c2cc(C)oc2C)cc1 |  |  |  |  |  |  |  |
| 0.64 nM | 86 nM | CCCCc1nn(-c2ccccc2C(F)(F)F)c(=O)n1Cc1ccc(-c2ccccc2S(=O)(=O)NC(=O)C2CC2(F)F)cc1 (centres undefined) |  | >5 h |  | 80% | >4 h | 59% |  |
| 0.56 nM | 110 nM | CCCCc1nn(-c2ccccc2C(F)(F)F)c(=O)n1Cc1ccc(-c2ccccc2S(=O)(=O)NC(=O)c2ccccc2C)cc1 | >2 h | >6 h | 57% | 89% |  |  |  |
| 0.32 nM | 82 nM | CCCCc1nn(-c2ccccc2C(F)(F)F)c(=O)n1Cc1ccc(-c2ccccc2S(=O)(=O)NC(=O)C2CCCC2)cc1 |  |  |  |  |  |  |  |
| 0.17 nM | 60 nM | CCCCc1nn(-c2ccccc2C(F)(F)F)c(=O)n1Cc1ccc(-c2ccccc2S(=O)(=O)NC(=O)c2cc(C)oc2C(F)(F)F)cc1 |  |  |  |  |  |  |  |
